Assay results published in ChEMBL document CHEMBL2216748 (J Med Chem, 2012).
Active and inactive are the calls of the source.

Legend:
Type in all cases: cell-free
[1] = molecular target: Heterogeneous nuclear ribonucleoproteins C1/C2 (Homo sapiens) (UniProt P07910); experiment: Displacement of 3-(1-methyl-N-(pyridin-2-yl)-2-((4-(N-((S)-6,9,25-trioxo-29-((3aS,4S,6aR)-2-oxohexahydro-1H-thieno[3,4-d]imidazol-4-yl)-8-(4-(3-(trifluoromethyl)-3H-diazirin-3-yl)benzamido)-14,17,20-trioxa-5,10,24-triazanonacosyl)carbamimidoyl)phenylamino)methyl)-1H-benzo[d]imidazole-5-carboxamido)propanoic acid from HNRPC in human HepG2 cell lysate after 1 hr by capture compound based LC/MS analysis
Method in brief: (§1)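 Capture compound MS: 400 μg HepG2 or K562 lysate in capture buffer, precleared with streptavidin beads 30 min at 4 °C. Competition controls preincubated 30 min at 4 °C with free drug (10 μL of 1 mM). Capture compound (10 μL of 50 μM) equilibrated 1 h at 4 °C, UV-irradiated 10 min, streptavidin bead pulldown, on-bead trypsin digestion, nanoLC-MS/MS. Spectral counts compared capture vs competition (t test). HepG2 in quadruplicate, K562 in duplicate.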

[2] = molecular target: T1, Ribosyldihydronicotinamide dehydrogenase [quinone] (Homo sapiens) (UniProt P16083); experiment: Displacement of (S)-N4-(4-(3-(2-((4-carbamimidoylphenylamino)methyl)-1-methyl-N-(pyridin-2-yl)-1H-benzo[d]imidazole-5-carboxamido)propanamido)butyl)-N1-(15-oxo-19-((3aS,4S,6aR)-2-oxohexahydro-1H-thieno[3,4-d]imidazol-4-yl)-4,7,10-trioxa-14-azanonadecyl)-2-(4-(3-(trifluoromethyl)-3H-diazirin-3-yl)benzamido)succinamide from NQO2 in human K562 cell lysate at 100 uM after 1 hr by Western blot analysis
T1 sequence (whole entry): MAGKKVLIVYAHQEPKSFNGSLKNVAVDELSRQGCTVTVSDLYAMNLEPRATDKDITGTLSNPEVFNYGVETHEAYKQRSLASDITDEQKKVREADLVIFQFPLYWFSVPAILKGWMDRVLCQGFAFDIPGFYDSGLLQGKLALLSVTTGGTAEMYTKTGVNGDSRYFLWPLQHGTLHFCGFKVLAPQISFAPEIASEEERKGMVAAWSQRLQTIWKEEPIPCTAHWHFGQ
Method in brief: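 NQO2 capture from HepG2 or K562 lysate, or from pooled human liver microsomes, with capture compound (1 h, 4 °C) after 30 min competitor preincubation. UV cross-linked 10 min and streptavidin pulldown. Detection by Western blot: anti-NQO2 1:500, then HRP anti-rabbit secondary 1:1000.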

[3] = molecular target: T1, Ribosyldihydronicotinamide dehydrogenase [quinone] (Homo sapiens); experiment: Displacement of (S)-N4-(4-(3-(2-((4-carbamimidoylphenylamino)methyl)-1-methyl-N-(pyridin-2-yl)-1H-benzo[d]imidazole-5-carboxamido)propanamido)butyl)-N1-(15-oxo-19-((3aS,4S,6aR)-2-oxohexahydro-1H-thieno[3,4-d]imidazol-4-yl)-4,7,10-trioxa-14-azanonadecyl)-2-(4-(3-(trifluoromethyl)-3H-diazirin-3-yl)benzamido)succinamide from NQO2 in human K562 cell lysate after 1 hr by capture compound based LC/MS analysis; method in brief: as §1
[4] = molecular target: T2, Hypoxia up-regulated protein 1 (Homo sapiens) (UniProt Q9Y4L1); experiment: Displacement of 3-(1-methyl-N-(pyridin-2-yl)-2-((4-(N-((S)-6,9,25-trioxo-29-((3aS,4S,6aR)-2-oxohexahydro-1H-thieno[3,4-d]imidazol-4-yl)-8-(4-(3-(trifluoromethyl)-3H-diazirin-3-yl)benzamido)-14,17,20-trioxa-5,10,24-triazanonacosyl)carbamimidoyl)phenylamino)methyl)-1H-benzo[d]imidazole-5-carboxamido)propanoic acid from HYOU1 in human HepG2 cell lysate after 1 hr by capture compound based LC/MS analysis; method in brief: as §1
T2 sequence (whole entry): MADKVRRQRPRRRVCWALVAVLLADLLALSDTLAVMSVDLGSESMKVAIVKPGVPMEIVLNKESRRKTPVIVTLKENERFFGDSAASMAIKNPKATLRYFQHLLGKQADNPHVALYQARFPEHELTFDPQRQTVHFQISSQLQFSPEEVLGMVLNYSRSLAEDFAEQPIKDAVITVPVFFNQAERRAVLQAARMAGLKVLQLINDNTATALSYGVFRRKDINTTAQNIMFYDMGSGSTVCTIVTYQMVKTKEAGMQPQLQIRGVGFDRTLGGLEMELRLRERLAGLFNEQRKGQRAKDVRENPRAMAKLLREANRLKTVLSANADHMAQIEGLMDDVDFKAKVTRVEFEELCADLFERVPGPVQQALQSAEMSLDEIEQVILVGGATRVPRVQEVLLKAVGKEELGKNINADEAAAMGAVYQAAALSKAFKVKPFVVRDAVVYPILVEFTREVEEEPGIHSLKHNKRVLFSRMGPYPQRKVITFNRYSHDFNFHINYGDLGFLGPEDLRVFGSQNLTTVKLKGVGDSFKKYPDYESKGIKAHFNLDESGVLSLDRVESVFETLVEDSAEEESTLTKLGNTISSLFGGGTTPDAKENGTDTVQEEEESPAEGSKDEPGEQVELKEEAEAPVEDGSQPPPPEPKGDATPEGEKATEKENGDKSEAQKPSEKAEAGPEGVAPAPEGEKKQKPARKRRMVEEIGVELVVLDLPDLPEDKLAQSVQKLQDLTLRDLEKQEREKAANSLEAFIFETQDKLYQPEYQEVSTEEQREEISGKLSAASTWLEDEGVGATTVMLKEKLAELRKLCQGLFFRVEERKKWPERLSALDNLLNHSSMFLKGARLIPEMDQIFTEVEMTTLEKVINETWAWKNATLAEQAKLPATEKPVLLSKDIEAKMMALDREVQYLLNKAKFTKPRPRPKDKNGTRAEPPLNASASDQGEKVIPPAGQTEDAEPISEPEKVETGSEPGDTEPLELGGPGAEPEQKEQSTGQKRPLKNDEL

Measured: Activity

Sequence of Heterogeneous nuclear ribonucleoproteins C1/C2 (Homo sapiens) (P07910 whole entry): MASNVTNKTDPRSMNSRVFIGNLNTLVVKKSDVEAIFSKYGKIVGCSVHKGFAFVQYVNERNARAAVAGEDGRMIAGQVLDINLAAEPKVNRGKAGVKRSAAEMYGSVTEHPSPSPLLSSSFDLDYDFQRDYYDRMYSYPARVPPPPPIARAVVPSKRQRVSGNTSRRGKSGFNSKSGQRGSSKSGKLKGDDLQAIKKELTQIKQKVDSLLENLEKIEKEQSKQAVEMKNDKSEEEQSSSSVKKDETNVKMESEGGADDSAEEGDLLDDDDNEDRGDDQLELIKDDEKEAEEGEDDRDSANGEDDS

Cn1c(CNc2ccc(C(=N)N)cc2)nc2cc(C(=O)N(CCC(=O)O)c3ccccn3)ccc21 [DABIGATRAN]
active: all assays above
